The record followed here is article PMC7312786 (Biochemistry, 2018).

One assay deals with T1, hpol λ (Homo sapiens, UniProt Q9UGP5).
T1 sequence (Q9UGP5 251-575 limits assumed): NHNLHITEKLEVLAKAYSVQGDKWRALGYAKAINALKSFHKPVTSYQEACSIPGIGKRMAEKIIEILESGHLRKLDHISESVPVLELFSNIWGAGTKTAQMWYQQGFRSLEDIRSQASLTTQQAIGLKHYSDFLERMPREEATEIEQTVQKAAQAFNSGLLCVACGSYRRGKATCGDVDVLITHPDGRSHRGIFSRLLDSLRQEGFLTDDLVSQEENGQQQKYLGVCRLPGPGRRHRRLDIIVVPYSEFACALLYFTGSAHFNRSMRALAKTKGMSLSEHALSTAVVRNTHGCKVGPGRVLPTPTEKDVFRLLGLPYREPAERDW
The experiment in a line: Fluorescence-based pol activity assay, hpol λ. It is filed as biochemical.

The target in a further assay is T2, hpol θ (Homo sapiens, UniProt O75417).
T2 sequence (O75417 1792-2590): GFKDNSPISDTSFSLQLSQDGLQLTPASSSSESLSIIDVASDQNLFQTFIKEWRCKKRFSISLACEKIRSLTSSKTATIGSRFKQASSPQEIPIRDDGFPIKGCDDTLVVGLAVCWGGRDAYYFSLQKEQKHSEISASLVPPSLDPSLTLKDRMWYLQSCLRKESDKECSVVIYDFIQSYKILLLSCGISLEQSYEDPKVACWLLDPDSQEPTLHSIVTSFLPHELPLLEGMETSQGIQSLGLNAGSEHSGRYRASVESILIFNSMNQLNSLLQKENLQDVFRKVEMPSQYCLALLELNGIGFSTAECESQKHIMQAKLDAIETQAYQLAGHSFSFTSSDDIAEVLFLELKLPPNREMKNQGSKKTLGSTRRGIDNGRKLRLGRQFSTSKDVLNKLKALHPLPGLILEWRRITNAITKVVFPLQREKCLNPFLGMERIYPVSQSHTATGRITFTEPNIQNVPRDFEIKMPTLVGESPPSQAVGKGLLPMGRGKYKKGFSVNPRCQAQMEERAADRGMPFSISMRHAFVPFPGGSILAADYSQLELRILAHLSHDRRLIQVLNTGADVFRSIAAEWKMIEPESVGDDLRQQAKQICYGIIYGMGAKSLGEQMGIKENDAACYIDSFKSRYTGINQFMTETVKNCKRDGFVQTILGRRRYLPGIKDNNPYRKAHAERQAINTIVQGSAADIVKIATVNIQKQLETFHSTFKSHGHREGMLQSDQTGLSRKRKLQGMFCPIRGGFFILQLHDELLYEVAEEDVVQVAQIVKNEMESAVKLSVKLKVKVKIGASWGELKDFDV
As to the kind of experiment: Fluorescence-based pol activity assay, hpol θ. It is filed as biochemical. The following applies: 20 μM PNR-7-02; mean (±SD).

Assay [1] has as its system hpol η-deficient HAP-1 cells. As to the kind of experiment: Cell viability. It is filed as cell-based, human. The method in brief:
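HAP-1 parental or CRISPR hpol η-null cells in IMDM with 10% FBS and 1% antibiotic/antimycotic, passage 8–10, seeded 5000 cells/well. Next day: CDDP 0–100 μM alone or with 0.1 or 1 μM test compound, 48 h. Cells washed twice in DPBS, then 2 μM Calcein-AM for 30 min at 25 °C; fluorescence ex 490/em 520 nm. Viability as % of untreated. […] Combination index by Chou–Talalay.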

In assay [2] the test system is γH2AX in hpol η-deficient HAP-1 cells. The experiment in a line: γH2AX immunoblotting, hpol η-deficient HAP-1 cells. It is filed as cell-based, human. In a few lines: (§1)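 HAP-1 cells treated with DMSO or 0.5 μM CDDP combined with 0.1 or 1 μM test compound. Pellets lysed at 4 °C in HEPES pH 7.5/Triton X-100 buffer with phosphatase and protease inhibitors. 30–40 μg protein run on 4–20% SDS-PAGE, transferred to nitrocellulose. Probed with anti-γH2AX (S139) 1:1500 and HRP anti-rabbit 1:4000; β-actin loading control; chemiluminescence. Bands normalized to β-actin, relative to DMSO; three biological replicates; t test.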
For orientation: In western blotting, separated proteins are transferred to a membrane and probed.

The next assay concerns the target T3, hpol η (Homo sapiens, UniProt Q9Y253).
T3 sequence (Q9Y253 1-437): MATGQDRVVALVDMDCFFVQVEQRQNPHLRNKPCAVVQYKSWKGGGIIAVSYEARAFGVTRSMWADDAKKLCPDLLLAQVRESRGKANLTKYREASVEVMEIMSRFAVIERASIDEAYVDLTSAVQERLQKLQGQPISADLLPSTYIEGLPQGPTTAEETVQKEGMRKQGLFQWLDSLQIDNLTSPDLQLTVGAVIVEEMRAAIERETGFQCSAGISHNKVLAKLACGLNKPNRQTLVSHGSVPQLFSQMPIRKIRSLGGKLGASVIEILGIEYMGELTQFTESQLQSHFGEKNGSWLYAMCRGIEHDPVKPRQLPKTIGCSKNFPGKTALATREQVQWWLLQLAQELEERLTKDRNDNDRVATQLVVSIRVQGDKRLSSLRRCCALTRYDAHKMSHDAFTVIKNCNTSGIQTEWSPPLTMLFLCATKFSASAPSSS
As to the kind of experiment: Gel-based pol extension assay, hpol η. The following applies: read-out: IC50, hpol η, gel-based assay; best-fit value (95% confidence interval), three experiments. It counts as biochemical.

The subject of assay [3] is γH2AX in hpol η-proficient HAP-1 cells. The experiment in a line: γH2AX immunoblotting, hpol η-proficient HAP-1 cells. The note with it: PNR-7-02 alone. It is filed as cell-based, human. In a few lines: as §1

Broadly, the IC50 is the concentration at which inhibition is half-maximal. Usually EC50 stands for the concentration needed to bring the measured effect to its halfway point.

The structures appear in SMILES notation.

As for `O=C1NC(=S)NC(=O)C1=Cc1cn(Cc2ccc3ccccc3c2)c2ccc(Cl)cc12` [PNR-7-02, 5-((5-chloro-1-(naphthalen-2-ylmethyl)-1H-indol-3-yl)methylene)-2-thioxodihydropyrimidine-4,6-(1H,5H)-dione], the “Effect on catalysis by hpol λ” value on hpol λ (20 μM PNR-7-02) is “strongly inhibited”. Further, the “Pol activity relative to DMSO control, hpol λ” value on hpol λ (20 μM PNR-7-02, mean (±SD)) was 5.9 (±2.1) %. In addition, the IC50 turned out to be 8 µM on hpol λ (read-out: IC50, hpol λ, best-fit value and 95% confidence interval, three replicates); 8 µM on hpol η. For the same compound, on hpol θ, the “Pol activity relative to DMSO control, hpol θ” value was 86 (±1) %. Moreover, in assay [1] (hpol η-deficient cells), the “Effect of adding PNR-7-02 on toxicity of CDDP” value is “does not have a notable effect”. Further, the “Combination index with CDDP” value in assay [1] (hpol η-deficient cells, 0.1 μM PNR-7-02) is listed as 1.02; in assay [1] (hpol η-deficient cells, 1 μM PNR-7-02) it was 0.90. Further, the EC50 in assay [1] (read-out: EC50, cell viability, PNR-7-02 alone, hpol η-deficient HAP-1, 48 h) turned out to be 5.6 µM. The “μH2AX, combination treatment versus CDDP alone” value in assay [2] (CDDP + PNR-7-02) is given as “did not increase”. For the same compound, the μH2AX formation result in assay [2] (PNR-7-02 alone) and in assay [3] was “did not change” each time.
